Source: ChEMBL document CHEMBL3593189, “Kadcoccinic Acids A-J, Triterpene Acids from Kadsura coccinea” (J Nat Prod, 2015)

How the values were obtained:
[1] = system: Human immunodeficiency virus 1; test: Antiviral activity against HIV1 assessed as inhibition of cytopathic effect by microtiter syncytium formation infectivity assay; type: functional, organism-based
Method in brief: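 HIV-1 cytopathic-effect inhibition read as syncytium formation in microtiter format; EC50 derived. AZT positive control.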

[2] = Cytotoxicity against human C8166 cells by MTT assay; type: cell-based
Method in brief: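 C8166 cells assessed for cytotoxicity by MTT; CC50 derived. AZT positive control.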

[3] = Therapeutic index, ratio of CC50 for human C8166 cells to EC50 for HIV1; type: cell-based; settings: read-out: Ratio CC50/EC50
Method in brief: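 Therapeutic index computed as CC50 (MTT cytotoxicity in C8166 cells) divided by EC50 (inhibition of HIV-1 cytopathic effect, syncytium formation in microtiter assay).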

A549 = test: Cytotoxicity against human A549 cells after 48 hrs by MTT assay; type: functional, cell-based; settings: A549, 48 h
HL-60 = test: Cytotoxicity against human HL60 cells after 48 hrs by MTT assay; type: functional, cell-based; settings: HL-60, 48 h
MCF7 = test: Cytotoxicity against human MCF7 cells after 48 hrs by MTT assay; type: functional, cell-based; settings: MCF7, 48 h
SMMC-7721 = test: Cytotoxicity against human SMMC7721 cells after 48 hrs by MTT assay; type: functional, cell-based; settings: SMMC-7721, 48 h
SW480 = test: Cytotoxicity against human SW480 cells after 48 hrs by MTT assay; type: functional, cell-based; settings: SW480, 48 h

Compound	EC50 [1]	CC50 [2]	selectivity ratio [3]	IC50 (A549)	IC50 (HL-60)	IC50 (MCF7)	IC50 (SMMC-7721)	IC50 (SW480)
C=C1[C@@H]([C@H](C)CC/C=C(/C)C(=O)O)CC[C@@]2(C)[C@@H]3CC[C@@H](C(C)(C)C(=O)O)[C@](C)(CC(=O)O)C3=C[C@@H]12	68.7 µM	> 200 µM	> 2.9	> 10 µM	> 10 µM	> 10 µM	> 10 µM	> 10 µM
C=C1[C@@H]([C@H](C)CC/C=C(/C)C(=O)O)CC[C@@]2(C)C3=C(C[C@@H]12)[C@@](C)(CC(=O)O)[C@H](C(C)(C)C(=O)O)CC3	120 µM	> 200 µM	> 1.7					
C=C1[C@@H]([C@H](C)CC/C=C(/C)C(=O)O)CC[C@@]2(C)[C@@H]3CC[C@H]4C(C)(C)OC(=O)CC[C@]4(C)C3=C[C@@H]12				> 10 µM	> 10 µM	> 10 µM	> 10 µM	> 10 µM
CC1=C([C@H](C)CC/C=C(/C)C(=O)O)CC[C@@]2(C)[C@@H]3CC[C@H]4C(C)(C)C(=O)CC[C@]4(C)C3=C[C@@H]12	62 µM	116 µM	1.9	> 10 µM	> 10 µM	> 10 µM	> 10 µM	> 10 µM
CO[C@@]12CC[C@H]3C(C)(C)C(=O)CC[C@]3(C)C1=CC1=C(C=O)[C@@H]([C@H](C)CC/C=C(/C)C(=O)O)CC[C@]12C	116 µM	> 200 µM	> 1.7					
C=C1[C@@H]([C@H](C)CC/C=C(/C)C(=O)O)CC[C@@]2(C)[C@@H]3CC[C@@H](C(C)(C)O)[C@](C)(CCC(=O)O)C3=C[C@@H]12	58.7 µM	143 µM	2.4					
C=C1[C@@H]([C@H](C)CC/C=C(/C)C(=O)O)CC[C@@]2(C)[C@@H]3CC[C@@H](C(C)(C)O)[C@](C)(CCC(=O)OC)C3=C[C@@H]12	81.2 µM	142 µM	1.8	> 10 µM	> 10 µM	> 10 µM	> 10 µM	> 10 µM
C=C(C)[C@@H]1CC[C@@H]2C(=C[C@@]3(OC)C(=C)[C@@H]([C@H](C)CC/C=C(/C)C(=O)O)CC[C@@]23C)[C@@]1(C)CCC(=O)O	70 µM	184 µM	2.6	> 10 µM	> 10 µM	> 10 µM	> 10 µM	> 10 µM
C=C1[C@@H]([C@H](C)CC/C=C(/C)C(=O)O)CC[C@@]2(C)[C@@H]3CC[C@@H](C(=C)C)[C@](C)(CCC(=O)O)C3=C[C@@H]12	88.2 µM	203 µM	2.3	> 10 µM	> 10 µM	> 10 µM	> 10 µM	> 10 µM
Cc1cn([C@H]2C[C@H](N=[N+]=[N-])[C@@H](CO)O2)c(=O)[nH]c1=O [ZIDOVUDINE]	0.02 µM	4690 µM	> 230000					
